Calls of active or inactive are those of the source. The calls are words filed in the database; no cut-off is given here.
Tests used:
NCI-H460 [1] = test: Cytotoxicity against human NCI-H460 cells assessed as cell death in serum free medium at 1000 nM after 12 hrs by Hoechst 33342/propidium iodide staining based fluorescence microscopy; assay type: functional
Method in brief: (§1)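 NCI-H460 human lung cancer cells exposed 12 h to 10 nM–10 μM drug, including a 50 nM single-concentration test. Nuclei were stained with Hoechst 33342 and necrotic cells with propidium iodide. Apoptotic cells were scored by condensed or fragmented blue nuclei and necrotic cells by red PI staining. Total cell death (apoptosis plus necrosis) was recorded; N = 6.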

CAKI-1 = test: Cytotoxicity against human Caki1 cells after 48 hrs by sulforhodamine B assay; assay type: functional; conditions: CAKI-1, 48 h
NCI-H460 [2] = test: Induction of apoptosis in human NCI-H460 cells in serum free medium at 50 nM after 12 hrs by Hoechst 33342/propidium iodide staining based fluorescence microscopy; assay type: functional
Method in brief: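 NCI-H460 cells exposed to a single 50 nM concentration for 12 h. Cells stained with Hoechst 33342 and propidium iodide. Blue cells with condensed or fragmented nuclei were scored as apoptotic and red, ruptured cells as necrotic. Result given as % apoptotic cell death; N = 6, one-way ANOVA.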

NCI-H460 [3] = test: Cytotoxicity against human NCI-H460 cells assessed as cell viability at 1 nM after 48 hrs by MTT assay; assay type: functional; conditions: NCI-H460, 48 h, read-out: Activity
Method in brief: (§2)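 Viability of NCI-H460 cells was measured by MTT (mitochondrial enzymatic activity) after 48 h exposure, within a dose series spanning 1 nM–10 μM. N = 9, analysed by two-way ANOVA.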

NCI-H460 [4] = test: Cytotoxicity against human NCI-H460 cells assessed as cell death in serum free medium at 250 nM after 12 hrs by Hoechst 33342/propidium iodide staining based fluorescence microscopy; assay type: functional; method in brief: as §1
IGROV-1 = test: Cytotoxicity against human IGROV1 cells after 48 hrs by sulforhodamine B assay; assay type: functional; conditions: IGROV-1, 48 h
HCC 2998 = test: Cytotoxicity against human HCC2998 cells after 48 hrs by sulforhodamine B assay; assay type: functional; conditions: HCC 2998, 48 h
NCI-H460 [5] = test: Cytotoxicity against human NCI-H460 cells assessed as cell death in serum free medium at 10000 nM after 12 hrs by Hoechst 33342/propidium iodide staining based fluorescence microscopy; assay type: functional; method in brief: as §1
T47D = test: Cytotoxicity against human T47D cells after 48 hrs by sulforhodamine B assay; assay type: functional
NCI-H460 [6] = test: Cytotoxicity against human NCI-H460 cells assessed as cell viability at 100 nM after 48 hrs by MTT assay; assay type: functional; conditions: NCI-H460, 48 h, read-out: Activity; method in brief: as §2
NCI-H460 [7] = test: Cytotoxicity against human NCI-H460 cells assessed as cell viability after 48 hrs by MTT assay; assay type: functional; conditions: NCI-H460, 48 h
Method in brief: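 NCI-H460 cells were exposed to drug for 48 h, and viability was read by MTT as mitochondrial enzymatic activity. GI50 was derived from dose-response curves (1 nM–10 μM). Values are from three independent experiments with duplicate determinations, given with standard error of the mean.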

SK-MEL-2 = test: Cytotoxicity against human SK-MEL-2 cells after 48 hrs by sulforhodamine B assay; assay type: functional
OVCAR-8 = test: Cytotoxicity against human OVCAR8 cells after 48 hrs by sulforhodamine B assay; assay type: functional; conditions: OVCAR-8, 48 h
OVCAR-5 = test: Cytotoxicity against human OVCAR5 cells after 48 hrs by sulforhodamine B assay; assay type: functional; conditions: OVCAR-5, 48 h
U-251 = test: Cytotoxicity against human U251 cells after 48 hrs by sulforhodamine B assay; assay type: functional; conditions: U-251, 48 h
NCI-H460 [8] = test: Cytotoxicity against human NCI-H460 cells assessed as cell viability at 1000 nM after 48 hrs by MTT assay; assay type: functional; conditions: NCI-H460, 48 h, read-out: Activity; method in brief: as §2
NCI-H460 [9] = test: Cytotoxicity against human NCI-H460 cells assessed as cell death in serum free medium at 75 nM after 12 hrs by Hoechst 33342/propidium iodide staining based fluorescence microscopy; assay type: functional; method in brief: as §1
RXF 393 = test: Cytotoxicity against human RXF393 cells after 48 hrs by sulforhodamine B assay; assay type: functional; conditions: RXF 393, 48 h
HCT-116 = test: Cytotoxicity against human HCT116 cells after 48 hrs by sulforhodamine B assay; assay type: functional
NCI-H460 [10] = test: Cytotoxicity against human NCI-H460 cells assessed as cell death in serum free medium at 50 nM after 12 hrs by Hoechst 33342/propidium iodide staining based fluorescence microscopy; assay type: functional; method in brief: as §1
K562 = test: Cytotoxicity against human K562 cells after 48 hrs by sulforhodamine B assay; assay type: functional; conditions: K562, 48 h
NCI-H460 [11] = test: Induction of apoptosis in human NCI-H460 cells in serum free medium after 12 hrs by Hoechst 33342/propidium iodide staining based fluorescence microscopy; assay type: functional, cell-based
Method in brief: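 NCI-H460 cells treated for 12 h at 10 nM to 10 μM. Total cell death (apoptosis plus necrosis) scored by Hoechst 33342/propidium iodide staining, with N = 6 and two-way ANOVA. IC50 obtained by nonlinear regression. Table values are the mean of three independent experiments with duplicate determinations.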

NCI-H460 [12] = test: Cytotoxicity against human NCI-H460 cells assessed as cell viability at 25 nM after 48 hrs by MTT assay; assay type: functional; conditions: NCI-H460, 48 h, read-out: Activity; method in brief: as §2
NCI-H460 [13] = test: Growth inhibition of human NCI-H460 cells after 48 hrs by MTT assay; assay type: functional
Method in brief: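 NCI-H460 viability measured by MTT (mitochondrial enzymatic activity) after 48 h exposure at 1 nM to 10 μM. GI50 derived from dose-response curves, with N = 9 and two-way ANOVA. Values are the mean of three independent experiments with duplicate determinations.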

NCI-H460 [14] = test: Ratio of digitoxin IC50 to compound IC50 for human NCI-H460 cells after 12 hrs by Hoechst 33342/propidium iodide staining based fluorescence microscopy; assay type: functional
NCI-H460 [15] = test: Cytotoxicity against human NCI-H460 cells assessed as cell viability at 50 nM after 48 hrs by MTT assay; assay type: functional; conditions: NCI-H460, 48 h, read-out: Activity; method in brief: as §2
CCRF-CEM = test: Cytotoxicity against human CCRF-CEM cells after 48 hrs by sulforhodamine B assay; assay type: functional
BT-549 = test: Cytotoxicity against human BT549 cells after 48 hrs by sulforhodamine B assay; assay type: functional; conditions: BT-549, 48 h
SF-539 = test: Cytotoxicity against human SF539 cells after 48 hrs by sulforhodamine B assay; assay type: functional; conditions: SF-539, 48 h
HL-60(TB) = test: Cytotoxicity against human HL-60(TB) cells after 48 hrs by sulforhodamine B assay; assay type: functional; conditions: HL-60, 48 h
NCI-H460 [16] = test: Cytotoxicity against human NCI-H460 cells assessed as cell death in serum free medium at 10 nM after 12 hrs by Hoechst 33342/propidium iodide staining based fluorescence microscopy; assay type: functional; method in brief: as §1
NCI/ADR-RES = test: Cytotoxicity against human NCI/ADR-RES cells after 48 hrs by sulforhodamine B assay; assay type: functional
NCI-H460 [17] = test: Cytotoxicity against human NCI-H460 cells assessed as cell viability at 10 nM after 48 hrs by MTT assay; assay type: functional; conditions: NCI-H460, 48 h, read-out: Activity; method in brief: as §2
NCI-H460 [18] = test: Cytotoxicity against human NCI-H460 cells assessed as cell death in serum free medium at 100 nM after 12 hrs by Hoechst 33342/propidium iodide staining based fluorescence microscopy; assay type: functional; method in brief: as §1
NCI-H460 [19] = test: Cytotoxicity against human NCI-H460 cells assessed as cell death in serum free medium at 500 nM after 12 hrs by Hoechst 33342/propidium iodide staining based fluorescence microscopy; assay type: functional; method in brief: as §1
NCI-H460 [20] = test: Cytotoxicity against human NCI-H460 cells assessed as cell viability at 500 nM after 48 hrs by MTT assay; assay type: functional; conditions: NCI-H460, 48 h, read-out: Activity; method in brief: as §2
NCI-H460 [21] = test: Cytotoxicity against human NCI-H460 cells assessed as cell death in serum free medium at 25 nM after 12 hrs by Hoechst 33342/propidium iodide staining based fluorescence microscopy; assay type: functional; method in brief: as §1
MDA-MB-435 = test: Cytotoxicity against human MDA-MB-435 breast cancer cells after 48 hrs by sulforhodamine B assay; assay type: functional; conditions: MDA-MB-435, 48 h

C[C@@H]1O[C@@H](O[C@H]2CC[C@@]3(C)[C@H](CC[C@@H]4[C@@H]3CC[C@]3(C)[C@@H](C5=CC(=O)OC5)CC[C@]43O)C2)CC[C@H]1O [RAMNODIGIN]
Activity (NCI-H460 [1]): 100%
GI50 (CAKI-1): 3.32 nM
Activity (NCI-H460 [2]): 42.463%
viability at 0.001 µM (NCI-H460 [3]): 77%
Activity (NCI-H460 [4]): 100%
GI50 (IGROV-1): 5.23 nM
GI50 (HCC 2998): 16.5 nM
Activity (NCI-H460 [5]): 100%
GI50 (T47D): 20.6 nM
viability at 0.1 µM (NCI-H460 [6]): 5%
GI50 (NCI-H460 [7]): 1.93 nM
GI50 (SK-MEL-2): inactive
GI50 (OVCAR-8): 2.5 nM
GI50 (OVCAR-5): 17.4 nM
GI50 (U-251): 12.7 nM
viability at 1 µM (NCI-H460 [8]): 3.25%
Activity (NCI-H460 [9]): 77.04%
GI50 (RXF 393): 1.22 nM
GI50 (HCT-116): inactive
Activity (NCI-H460 [10]): 52.04%
GI50 (K562): 19.5 nM
Activity (NCI-H460 [11]): Dose-dependent effect
IC50 (NCI-H460 [11]; NCI-H460, 12 h): 51.7 nM
viability at 0.025 µM (NCI-H460 [12]): 7.14%
GI50 (NCI-H460 [13]): Dose-dependent effect
GI50 (NCI-H460 [13]; NCI-H460, 48 h): 2 nM
Ratio IC50 (NCI-H460 [14]): 4
viability at 0.05 µM (NCI-H460 [15]): 6.18%
GI50 (CCRF-CEM): 8.49 nM
GI50 (BT-549): 2.41 nM
GI50 (SF-539): 7.8 nM
GI50 (HL-60(TB)): 2.96 nM
Activity (NCI-H460 [16]): 18.12%
GI50 (NCI/ADR-RES): 4.12 nM
viability at 0.01 µM (NCI-H460 [17]): 13.9%
Activity (NCI-H460 [18]): 98.61%
Activity (NCI-H460 [19]): 100%
viability at 0.5 µM (NCI-H460 [20]): 3.69%
Activity (NCI-H460 [21]): 22.09%
GI50 (MDA-MB-435): 21 nM

From ChEMBL document CHEMBL1817593, “C5'-Alkyl Substitution Effects on Digitoxigenin α-l-Glycoside Cancer Cytotoxicity” (ACS Med Chem Lett, 2011)
